Reference: PubChem BioAssay AID2178 (The Scripps Research Institute Molecular Screening Center, 2009)
Fewer than 10 of roughly 2,400 compounds were called active. A selection follows. Values without a mark were called inactive.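 The calls were made as follows: active = average inhibition across replicates above the hit cutoff set in the earlier primary screen; inactive = the rest.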

Biological target: Procathepsin L (Homo sapiens) (UniProt P07711)
Test: cathepsin L1 inhibitors, retest, confirmation, counter-screen for PFM18AAP inhibitor project, biochemical, QFRET, triplicate (AID 2178);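 also: 0% = median of test compound wells and 100% = Z-Phe-Ala-diazomethylketone 1 µM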
Settings: purified cathepsin L1, Z-Leu-Arg-MCA fluorescence; at 5.96 µM; stronger effect = higher value
In short: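 System: Purified cathepsin L1 | Amount: Enzyme 1.5 µg/mL before substrate addition | Also added: Z-Leu-Arg-MCA fluorogenic substrate | Incubation: Enzyme-compound preincubation 30 min, substrate reaction 90 min, 25 °C | Technique: MCA fluorescence measured at substrate addition and at 90 min | Measure: Percent inhibition from fluorescence change | Replicates: Triplicate wells per compound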

Procathepsin L (Homo sapiens), sequence (P07711 whole entry, looked up): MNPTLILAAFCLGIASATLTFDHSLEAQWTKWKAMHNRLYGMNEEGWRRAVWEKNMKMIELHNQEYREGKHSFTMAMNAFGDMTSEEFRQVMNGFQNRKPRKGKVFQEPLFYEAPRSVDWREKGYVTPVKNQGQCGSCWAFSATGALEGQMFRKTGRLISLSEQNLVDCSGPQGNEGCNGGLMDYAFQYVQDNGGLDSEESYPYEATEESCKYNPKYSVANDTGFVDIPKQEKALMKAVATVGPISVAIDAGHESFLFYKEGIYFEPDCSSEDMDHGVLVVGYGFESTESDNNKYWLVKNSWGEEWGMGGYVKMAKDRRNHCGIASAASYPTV

| SMILES | inhibition [%] |
| --- | --- |
| COc1ccc(OC)c(Nc2nc(-c3ccc(O)c(O)c3)cs2)c1 | 4.97 |
| Cc1cc2nc3c(=O)n(Cc4ccccc4)c(=O)[nH]c3nc2cc1N | 2.68 |
| Cc1cc(-c2ccc(/C=N/n3cnnc3)o2)c([N+](=O)[O-])cc1C | 1.38 |
| O=C(CC(n1cncn1)C(Cl)(Cl)Cl)c1ccc([N+](=O)[O-])cc1 (stereo not given) | 1.47 |
| Cc1ccc(Cl)cc1-c1ccc(/C=N/n2cnnc2)o1 | 3.57 |
| COc1cc(S(=O)(=O)Nc2ncn[nH]2)ccc1Cl | 0.28 |
| O=[N+]([O-])c1ccc(N2CCN(c3ccc(O)cc3)CC2)c(Cl)c1 | 0.99 |
| COc1cccc2cc(-c3cc(=O)oc4cc(C)c(O)cc34)oc12 | -0.83 |
| CC(=O)N(c1ccc2oc(=O)sc2c1)S(=O)(=O)c1ccc(C)cc1 | -0.05 |
| O=S(=O)(c1ccc(NC(=S)NN=C(C2CC2)C2CC2)cc1)N1CCOCC1 | 0.19 |
| COc1cc(NC(=S)N2CCCC(C)C2)c(OC)cc1Cl (stereo not given) | -10.4 |
| Cc1ccsc1/C=N/Nc1ccc(Cl)nn1 | 0.84 |
| COc1ccccc1-c1nnc(SCC(=O)Nc2cc(C)on2)o1 | 8.93 |
| O=C(N/N=C/c1ccc(O)c(O)c1)C1c2ccccc2Oc2ccccc21 | -5.02 |
| O=C(CN1CCN(S(=O)(=O)c2cc(Cl)ccc2Cl)CC1)c1ccc(O)c(O)c1 | -1.56 |
| O=C(Cn1c[n+](CC(=O)c2ccc([N+](=O)[O-])cc2)cn1)c1ccc([N+](=O)[O-])cc1 | 13.7 |
| Cc1ccc(NC(=O)c2c(NC(=O)CCC(=O)O)sc3c2CCCCC3)cc1 | 5.04 |
| CC/C(C)=N/Nc1nc2sc3c(c2c(=O)[nH]1)CC(C)(C)OC3 | 2.48 |
| Cn1sc(=O)c2cc(S(=O)(=O)NC3CC3)ccc21 | -0.58 |
| CCOc1ccc(-n2c(O)c(/C=N/Nc3nnc(C)c(=O)[nH]3)c3ccccc3c2=O)cc1 | -0.55 |
| Oc1cccc(/C=N/Nc2ccc(Cl)nn2)c1O | 2.12 |
| Cc1c(CC(=O)N2CCN(C(=O)C3COc4ccccc4O3)CC2)c(=O)oc2c(O)c(O)ccc12 (stereo not given) | 0.56 |
| O=C(CSC(=S)N1CCOCC1)c1cc(Br)cc(Br)c1O | -2.37 |
| CNC(=O)c1c(NC(NC(=O)c2ccco2)C(=O)c2ccc(Cl)cc2)sc2c1CCCC2 (stereo not given) | -3.32 |
| N#CCC(=O)N/N=C/c1ccc(SCC(=O)Nc2ccccc2)o1 | -1.02 |

| SMILES | inhibition [%] |
| --- | --- |
| CC(=O)c1ccc(NC(=O)CCc2nnc3ccc(NCc4ccco4)nn23)cc1 | -4.62 |
| c1ccc(-c2ccc3c(c2)NC(C2Nc4cc(-c5ccccc5)ccc4O2)O3)cc1 (stereo not given) | 0.56 |
| CCN(CC)S(=O)(=O)c1cc([N+](=O)[O-])ccc1NNC(=O)Nc1ccccc1 | 5.14 |
| COc1cc(Br)cc(/C=N/c2ncn[nH]2)c1O | -0.48 |
| Oc1c(C(c2ccco2)N2CCC3(CC2)OCCO3)sc2ncnn12 (stereo not given) | -2.01 |
| Cc1onc(-c2ccccc2)c1C(=O)NNC(=S)NC(=O)c1ccc(F)cc1 | 3.64 |
| O=C(CSc1ncn[nH]1)Nc1nc(-c2cccc([N+](=O)[O-])c2)cs1 | 1.01 |
| COc1ccc(/C=N/Nc2nc3ccccc3o2)cc1OC | -3.54 |
| Cc1cc([N+](=O)[O-])c(-c2ccc(/C=N/n3cnnc3)o2)cc1Cl | 5.55 |
| O=C(CSc1ncn[nH]1)Nc1nsc(-c2ccccc2)n1 | 1.95 |
| NC(=O)c1c(Nc2nc3c(F)cccc3s2)sc2c1CCCC2 | 3.61 |
| CCOC(=O)NNc1cc(C(F)(F)F)ccn1 | 4.25 |
| Cc1cc(/C=N/Nc2ccc([N+](=O)[O-])cn2)c(C)n1-c1cccc(C(=O)O)c1 | 3.84 |
| S=c1[nH]c(-c2cccs2)cn1-c1ccccc1 | -4.9 |
| Cc1nccn1CC(=O)N/N=C/c1ccc(O)c(O)c1 | 5.14 |
| Oc1ccc(-c2csc(Nc3cccnc3)n2)cc1 | 6.56 |
| O=C(NNC(=O)c1ccco1)Nc1ccccc1 | 2.81 |
| CCOCCCNC(=O)c1ccc(CS(=O)(=O)c2cccc(C(F)(F)F)c2)o1 | -1.17 |
| ONC(=Nc1ccccc1)c1ccccc1Cl | 1.1 |
| CCN1/C(=C/C(=S)Nc2ccccc2)Sc2ccccc21 | 0.64 |
| OCCN1CCN(C(=S)c2ccc(-c3ccccc3)cc2)CC1 | -0.85 |
| CCn1c(CNS(=O)(=O)c2ccc(Cl)cc2)n[nH]c1=S | 1.4 |
| CC1(C)CC(=O)C/C(=N\NC(=O)c2cccs2)C1 | -0.13 |
| Cc1ccnc(-n2sc3ccccc3c2=O)n1 | -1.29 |
| Cc1nnc(SCC(=O)Nn2cnnc2)s1 | 1.95 |
